Screens (PubChem)
Compounds with a hit are over-represented: about 5.4% of the library has one in this group of screens.
PostGolgi yeast: phenotypic screen on post-Golgi transport, primary screen. post-Golgi transport phenotypic cell assay. inhibition, % at 10 µM. 0.9% of 98,000 active. AID 739, 2007;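 note: yeast cells grown in 1536-well plates; yeast grown about 18 h at 30C before absorbance read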
PostGolgi ctrl: growth inhibition of yeast control strain, primary screen, counter-screen for post-Golgi transport modulator project. efflux-deficient yeast background strain, growth absorbance A615, 16 h. AID 738, 2007. inhibition, % at 10 µM. 5% of 98,000 active
PLAP act: PLAP enzyme activators, biochemical, luminescence, HTS; AID 696, 2007; activation fold at 20 µM; 1.2% of 96,000 active; purified PLAP enzyme, luminescent substrate read-out; stronger effect = higher value; in the data active = activation fold above about 2
tolC growth inh: growth inhibitors of E. coli tolC mutant, primary screen, strain BW25113 ΔtolC::kan, 384-well | OD615 | growth inhibition, % at 10 µM (by protocol) | 2.2% of 65,000 active | AID 573, 2007;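 active = growth inhibition at or above a cutoff equal to the mean over every tested compound plus 3 SD, cut at about 60% in these data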;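 note: growth measured after 20 h incubation at 37 °C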
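Test system: E. coli BW25113 ΔtolC::kan bacteria; incubation: 37 °C, 20 h exposure; medium: LB broth supplemented with 50 µg/mL kanamycin; read-out basis: percent growth inhibition; signal: A615 absorbance measurement; compound: 10 µM final, single dose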
E coli WT exp: growth inhibitors of wild-type E. coli, primary screen, strain BW25113, expanded library, OD600. OD600 absorbance. growth inhibition, % at 100 µM. 0.15% of 98,000 active;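 active = growth inhibition above about 50% at one test dose, limit read from the data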;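 note: growth measured after 20 h incubation at 37 °C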
HePTP inhibitor: inhibitors of human HePTP phosphatase, primary screen, biochemical, absorbance, leukemia target; recombinant HePTP phosphatase activity, OD absorbance; inhibition, % at 20 µM; 0.64% of 110,000 active; Tyrosine-protein phosphatase non-receptor type 7 (Homo sapiens), P35236; in the data active = inhibition above about 50%;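 note: plate controls were vehicle for no effect and reference inhibitor for full effect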
Target sequence (P35236 whole entry, looked up): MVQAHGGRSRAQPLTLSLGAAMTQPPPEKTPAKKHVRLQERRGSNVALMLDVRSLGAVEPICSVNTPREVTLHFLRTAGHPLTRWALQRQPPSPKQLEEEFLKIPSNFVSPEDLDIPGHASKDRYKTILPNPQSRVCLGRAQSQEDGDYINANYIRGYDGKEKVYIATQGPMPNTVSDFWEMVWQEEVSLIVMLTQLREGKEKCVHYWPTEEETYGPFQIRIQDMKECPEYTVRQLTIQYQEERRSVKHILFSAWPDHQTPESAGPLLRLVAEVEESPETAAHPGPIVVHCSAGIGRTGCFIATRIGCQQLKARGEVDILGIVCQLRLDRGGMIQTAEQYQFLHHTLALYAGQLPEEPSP
The depositor's hits bear a star; x = no result shown. Cut-off read from the data, not from the text of the source, unless noted: active = inhibition above about 30%; inactive = the rest.

SMILES	PostGolgi yeast	PostGolgi ctrl	PLAP act	tolC growth inh	E coli WT exp	HePTP inhibitor
COC(=O)c1cccc(NC(=O)c2nn(C(C)C)c(=O)c3ccccc23)c1	1.4	12.7	0.9	-3.0	-2.0	4.6
CC(c1ccco1)N(C(=O)COc1ccc(Cl)cc1)c1ccccn1 (stereo unspecified)	3.8	-5.7	1.4	-1.3	2.0	5.9
Cc1ccc2cc(CN(Cc3ccco3)C(=O)C3CCCCC3)c(=O)[nH]c2c1C	13.2	35.2*	1	-3.7	-3.0	-0.8
O=C(CSc1nnc(Cc2ccccc2)n1-c1ccccc1)NNC(=O)Cc1ccccc1	11.3	8.7	2.5*	x	1.0	x
CCOC(=O)c1cc2c3c(c1)C1C=CCC1C(c1ccc([N+](=O)[O-])cc1)N3CC1CC=CC21 (stereo unspecified)	x	x	x	x	x	5.6
O=C(COc1ccc(Cl)cc1Cl)Nc1ccc(NC(=O)c2ccco2)cc1	x	x	x	x	x	7.0
COc1cc(-c2c(C#N)c(N)nc3c2CCCC3)ccc1O	2.9	10.9	1	8.3	0.0	-2.5
Nc1cc(Cl)ccc1C(=O)OCC(=O)NC1CCS(=O)(=O)C1 (stereo unspecified)	3.2	36.1*	0.9	x	0.0	x
CCCCN1CC(O)=C(c2nc3ccccc3[nH]2)C1=N	4.3	30.1*	1.2	1.4	2.0	3.8
Cn1c(C(=O)NCCCN2CCOCC2)cc2c(=O)n(C)c3ccccc3c21	-0.2	7.9	1.8	10.2	0.0	10.9
CCNC(=S)NNC(=O)c1ccccc1OC(F)F	4.3	-2.3	2.9*	x	0.0	x
Cc1nc2c(-c3ccc(F)cc3)c(C)nn2c(C)c1CCC(=O)N1CCOCC1	1.8	6.2	1.5	x	-8.0	x
CC1CN(Cc2ccc(Cl)cc2Cl)CC(C)O1 (stereo unspecified)	-18.9	5.1	1	x	16.0	x
CCOc1ccc(Nc2nc(N3CCCCC3)nc(N3CCCCC3)n2)cc1	26.5	3.9	0.9	x	-13.0	x
COC(=O)c1cc2c(-c3ccccc3)c(C)c3ccccn3c-2c1C(=O)OC	4.7	42.5*	1.2	x	-9.0	x
Cc1cccc(Oc2ncc(-c3ccc(Cl)cc3)cn2)c1C	-5.2	35.9*	0.8	x	-5.0	x
COC(=O)c1ccc(C)c(NC(=O)CCSc2ccccc2)c1	-3.2	2.6	1.3	x	-1.0	x
Cc1noc(C)c1CSc1nc2sc(C)c(C)c2c(=O)n1-c1ccccc1	-9.9	3.7	1	15.8	-14.0	-10.1
COc1ccc(OC)c(N2CC(O)=C(c3nc4ccccc4s3)C2=N)c1	-5.7	3.2	2*	x	-16.0	x
CCC(C)n1ncn(-c2ccc(N3CCN(c4ccc(OCC5COC(Cn6cncn6)(c6ccc(Cl)cc6Cl)O5)cc4)CC3)cc2)c1=O (stereo unspecified)	x	x	x	7.8	x	11.2
C=CCOc1c(CNc2ccc(C(=O)O)cc2)cccc1OCC	0.0	7.2	1	x	-2.0	x
CCOCCCNC(=O)c1cn(CC(C)C)c(=O)c2cc(OC)c(OC)cc12	-1.8	5.3	1.3	-22.9	-2.0	3.3
COc1ccccc1C(c1nnnn1C(C)(C)C)N1CCN(Cc2ccncc2)CC1 (stereo unspecified)	5.7	7.3	1.3	-7.6	-5.0	-1.6
CCN1CCN(c2nc3ccccc3nc2C(C#N)S(=O)(=O)c2ccc(C)cc2)CC1 (stereo unspecified)	-2.8	13.9	1.5	x	-10.0	x
O=C(NCCc1ccc(Cl)cc1)C(=O)Nc1nccs1	x	x	x	x	x	0.7
SMILES	PostGolgi yeast	PostGolgi ctrl	PLAP act	tolC growth inh	E coli WT exp	HePTP inhibitor
O=c1cc(O)c2c(=O)n(C3CCCCC3)c3ccccc3c2o1	12.2	3.9	1.4	x	-7.0	x
Cc1csc(-c2cnn(-c3ccccc3)c2NC(=O)c2ccc(C(F)(F)F)cc2)n1	17.5	44.4*	1	x	0.0	x
CC(NC(=O)CN(C)Cc1nc2ccccc2c(=O)[nH]1)c1ccccc1 (stereo unspecified)	8.7	-9.0	2.3*	x	-4.0	x
Cc1ccc(C(=O)Nc2ccc(Cc3ccncc3)cc2)cc1[N+](=O)[O-]	87.2*	49.9*	0.9	x	4.0	-0.3
COc1nc(Nc2cccc(C)c2)nc(N2CCCCC2)n1	5.5	36.0*	0.9	7.6	2.0	2.9
C(=C\c1ccccc1)/CN1CCN(c2ncnc3c2oc2ccccc23)CC1	21.3	30.5*	1.5	100.0*	-6.0	-1.6
COc1ccc(CCN2C(=O)c3[nH]nc(-c4ccccc4O)c3C2c2cccc(O)c2)cc1OC (stereo unspecified)	6.8	5.9	2.9*	50.0	11.0	1.4
Clc1ccc(C2=NN(c3ccccc3)C(c3ccco3)C2)cc1 (stereo unspecified)	x	x	x	x	x	11.5
O=C1c2[nH]nc(-c3ccccc3O)c2C(c2ccc(F)cc2)N1Cc1ccco1 (stereo unspecified)	-2.5	14.7	2.4*	100.0*	0.0	-5.1
CC(C)Oc1ccccc1C1CC(=O)Nc2cc3c(cc21)OCO3 (stereo unspecified)	2.3	30.6*	0.8	10.2	3.0	3.0
Cc1ccc(S(=O)(=O)CCC(=O)c2ccc(O)cc2O)cc1	-1.9	5.0	0.9	13.0	50.0*	-3.0
CCOc1cc(NC(=S)Nc2ccccc2)c(OCC)cc1NC(=O)c1ccc(OC)cc1	-6.8	-1.3	1.2	x	-15.0	x
N#C/C(=C/c1ccc(O)c([N+](=O)[O-])c1)C(=O)Nc1cccc(Br)c1	x	x	x	x	x	102.2*
CCC(=O)NC(=S)Nc1ccc(S(=O)(=O)NC(C)=O)cc1	9.8	1.6	1	x	5.0	x
COc1cccc(C(c2c(C)[nH]n(-c3ccccc3)c2=O)c2c(C)[nH]n(-c3ccccc3)c2=O)c1O	x	x	x	x	x	-14.5
Cc1ccc2[nH]c(=O)c(-c3nc4cc(C)ccn4c3NCc3ccco3)cc2c1	-4.7	12.1	1.4	38.7	-5.0	3.5
COc1ccc(S(=O)(=O)n2nc(-c3ccc(Cl)cc3)cc2N)cc1OC	-1.0	30.9*	0.9	x	-6.0	x
CC1CCCC(C)N1C(=O)c1cc(F)c(F)cc1Cl (stereo unspecified)	-6.4	37.0*	0.9	-4.8	13.0	2.9
Cc1cc(C)nc(NC2=NCC(=O)N2c2cc(Cl)cc(Cl)c2)n1	-0.3	9.2	0.9	-20.1	-2.0	6.3
CN1CCN(Cc2c(C#N)c3ccccc3n2C)CC1	1.5	3.9	1.4	-31.6	9.0	0.8
COC(=O)c1c(NS(=O)(=O)Cc2ccccc2)sc2c1CCCC2	-5.3	41.4*	1.5	x	-4.0	x
COC(=O)[C@H](CCSC)NC(=O)Nc1ccc(OC)cc1OC	4.5	8.7	0.8	x	-3.0	x
O=C(CSc1n[nH]c(-c2ccc(S(=O)(=O)NC3CCCCC3)cc2)n1)N1CCCC1	4.9	32.0*	1.4	21.7	4.0	9.2
COc1cc2oc(=O)c3c(c2cc1Cl)CCCC3	x	x	x	x	x	-2.3
O=C(Oc1ccc([N+](=O)[O-])cc1)c1cc(-c2ccccc2)nc2ccccc12	12.7	42.4*	1	x	-6.0	x
SMILES	PostGolgi yeast	PostGolgi ctrl	PLAP act	tolC growth inh	E coli WT exp	HePTP inhibitor
Clc1ccc(CSc2nnc(CNc3cccc(Cl)c3)o2)cc1	16.0	45.3*	0.3	x	-8.0	x
Cc1ccc(-c2nc3cc(NS(=O)(=O)c4ccc(C)cc4)ccc3o2)cc1	14.3	58.8*	1.6	x	-13.0	x
COc1ccc(CCNC(=O)COc2cc(C)c(Cl)c(C)c2)cc1	x	x	x	x	x	-11.6
O=C(c1ccc(C#CC2(O)CCCCC2)cc1)N1CCN(Cc2ccccc2)CC1	9.5	30.4*	1.3	x	1.0	x
CCOC(=O)c1ccc(COC(=O)c2nonc2N)cc1	-2.3	2.9	1	-21.6	2.0	2.6
COc1ccc(-c2cc(OC)c3c(C)oc(C)c3c(=O)c2)cc1OC	-3.8	4.7	1.6	-13.6	-10.0	-3.9
COc1ccc(-c2cn3c(n2)CCC3)cc1	-3.5	4.0	1	-12.4	10.0	6.7
Cc1ccccc1C1=N/C(=C\c2ccc(Br)o2)C(=O)O1	x	x	x	x	x	59.5*
